{"source": "ChEMBL document CHEMBL1142061", "about": "“The 6-fluoro-8-methoxy quinolone gatifloxacin down-regulates interleukin-8 production in prostate cell line PC-3” (Antimicrob Agents Chemother, 2007)", "key": {"[1]": {"system": "PC-3", "assay": "Decrease in IL8 secretion in human PC3 cells", "format": "functional, cell-based", "method_in_brief": "(§1)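 PC-3 cells seeded 2 × 10^5/well, grown 24 h, washed with PBS and switched to serum-free RPMI 1640. GFLX added (0.1 N NaOH vehicle control) and cells incubated 24 h without stimulus. IL-8 in medium quantified by ELISA; means ± SD of three experiments.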"}, "[2]": {"system": "PC-3", "assay": "Inhibition of TNF alpha-stimulated IL8 mRNA expression in human PC3 cells at 16 ug/ml after 48 hrs", "format": "functional, cell-based", "method_in_brief": "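PC-3 cells seeded 4 × 10^5 per 35-mm dish, grown 24 h, then GFLX 16 μg/ml for 48 h with medium and drug refreshed every 24 h. Cells moved to serum-free RPMI with GFLX and given TNF-α 10 ng/ml for 4 h. TRIzol RNA, oligo(dT) RT, 23-cycle PCR for IL-8 and β-actin. Densitometric IL-8/β-actin band ratio.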"}, "[3]": {"system": "PC-3", "assay": "Suppression of TNF alpha-stimulated IL8 D-188 mutant promoter activity in human PC3 cells at 16 ug/ml dual luciferase reporter assay", "format": "functional, cell-based", "method_in_brief": "(§2)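 PC-3 cells seeded 4 × 10^4/well and transfected with an IL-8 5′-deletion luciferase construct plus pRL-TK. 24 h later, GFLX 16 μg/ml for 24 h. Then serum-free medium, fresh GFLX and TNF-α 10 ng/ml for 2 h. Promoter activity by dual luciferase assay; means ± SD of three experiments.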"}, "[4]": {"system": "PC-3", "assay": "Decrease in IL8 secretion in human PC3 cells at 4 ug/ml", "format": "functional", "design": "scale not given: the % may be the effect or the level left", "method_in_brief": "as §1"}, "[5]": {"system": "PC-3", "assay": "Inhibition of Mycoplasma hominis-induced NF kappaB activation in human PC3 cells at 16 ug/ml", "format": "functional, cell-based", "method_in_brief": "(§3)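 Cells transiently transfected (FuGENE 6) with NF-κB firefly luciferase reporter plus pRL-TK Renilla control. After 24 h, GFLX 16 μg/ml for 24 h, then serum-free medium with GFLX again. Stimulation: PGN 1 μg/ml or M. hominis membrane fraction 0.1 μg/ml for 6 h, TNF-α 10 ng/ml for 2 h. Dual luciferase read-out; three experiments.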"}, "[6]": {"system": "PC-3", "assay": "Inhibition of TNF alpha-induced NF kappaB activation in human PC3 cells at 16 ug/ml", "format": "functional, cell-based", "method_in_brief": "as §3"}, "[7]": {"system": "PC-3", "assay": "Suppression IL8 secretion in human PC3 cells at 16 ug/ml added simultaneously with TNF alpha", "format": "functional", "method_in_brief": "(§4)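 PC-3 cells seeded 2 × 10^5/well and grown 24 h. GFLX 16 μg/ml added together with TNF-α (0, 5, 10, 25 ng/ml), or 30 or 60 min after it. Total TNF-α exposure 120 min. Secreted IL-8 measured by ELISA; means ± SD of three experiments.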"}, "[8]": {"system": "PC-3", "assay": "Suppression of 0.1 ng/ml LPS-stimulated IL8 secretion in human PC3 cells", "format": "functional"}, "[9]": {"system": "PC-3", "assay": "Suppression of TNF alpha-stimulated IL8 secretion in human PC3 cells", "format": "functional, cell-based", "method_in_brief": "(§5)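 Cells seeded, transfected 24 h later, given GFLX 16 μg/ml 24 h after transfection. Then serum-free medium with fresh GFLX plus stimulus: PGN 1 μg/ml, M. hominis membrane fraction 0.1 μg/ml or […] for 6 h; TNF-α 10 ng/ml for 2 h. IL-8 in supernatant by ELISA; means ± SD, three experiments.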"}, "[10]": {"system": "PC-3", "assay": "Suppression of TNF alpha-stimulated IL8 promoter activity in human PC3 cells", "format": "functional, cell-based", "method_in_brief": "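PC-3 cells transfected with IL-8 promoter (−1481 to +44 bp) in pGL3-Basic plus pRL-TK. 24 h later, GFLX at 0, 2, 4 or 16 μg/ml for 24 h. Serum-free medium with same GFLX and TNF-α 10 ng/ml for 2 h. Dual luciferase read-out; means ± SD, three experiments.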"}, "[11]": {"system": "PC-3", "assay": "Cytotoxicity against human PC3 cells at 2 ug/ml relative to control", "format": "cell-based", "method_in_brief": "(§6)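 PC-3 cells seeded 5 × 10^4/well, grown 24 h, then exposed to GFLX (from 2 mg/ml stock in 0.1 N NaOH; equal NaOH as control) for 48 h. Viability read with a modified MTT method (cell counting kit 8), expressed as % of untreated controls; mean ± SD, n = 3.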"}, "[12]": {"system": "PC-3", "assay": "Cytotoxicity against human PC3 cells at 16 ug/ml relative to control", "format": "cell-based", "method_in_brief": "as §6"}, "[13]": {"system": "PC-3", "assay": "Suppression of TNF alpha-stimulated IL8 D-240 mutant promoter activity in human PC3 cells at 16 ug/ml dual luciferase reporter assay", "format": "functional, cell-based", "method_in_brief": "as §2"}, "[14]": {"system": "PC-3", "assay": "Inhibition of peptidoglycan-induced NF kappaB activation in human PC3 cells at 16 ug/ml", "format": "functional, cell-based", "method_in_brief": "as §3"}, "[15]": {"system": "PC-3", "assay": "Suppression of TNF alpha-stimulated IL8 D-170 mutant promoter activity in human PC3 cells at 16 ug/ml dual luciferase reporter assay", "format": "functional, cell-based", "method_in_brief": "as §2"}, "[16]": {"system": "PC-3", "assay": "Suppression of TNF alpha-stimulated IL8 secretion in human PC3 cells at 16 ug/ml added 30 mins after stimulation", "format": "functional", "details": "PC-3, 0.5 h", "method_in_brief": "as §4"}, "[17]": {"system": "PC-3", "assay": "Suppression of TNF alpha-stimulated IL8 secretion in human PC3 cells at 16 ug/ml added 60 mins after stimulation", "format": "functional, cell-based", "method_in_brief": "as §4"}, "[18]": {"system": "PC-3", "assay": "Suppression of 1 ng/ml LPS-stimulated IL8 secretion in human PC3 cells", "format": "functional"}, "[19]": {"system": "PC-3", "assay": "Suppression of TNF alpha-stimulated IL8 mutant promoter activity in human PC3 cells at 16 ug/ml by dual luciferase reporter assay"}, "[20]": {"system": "PC-3", "assay": "Suppression of PMA-stimulated IL8 secretion in human PC3 cells", "format": "functional", "method_in_brief": "as §5"}, "[21]": {"system": "PC-3", "assay": "Cytotoxicity against human PC3 cells at 4 ug/ml relative to control", "format": "cell-based", "method_in_brief": "as §6"}, "[22]": {"system": "PC-3", "assay": "Reduction of peptidoglycan-stimulated IL8 secretion in human PC3 cells", "format": "functional", "design": "scale not given: the % may be the effect or the level left", "method_in_brief": "as §5"}, "[23]": {"assay": "Decrease in IL8 secretion in human prostatic myofibroblast cells at 16 ug/ml", "format": "functional", "design": "scale not given: the % may be the effect or the level left"}, "[24]": {"system": "PC-3", "assay": "Reduction of Mycoplasma hominis-stimulated IL8 secretion in human PC3 cells", "format": "functional", "design": "scale not given: the % may be the effect or the level left", "method_in_brief": "as §5"}, "[25]": {"system": "PC-3", "assay": "Decrease in IL8 secretion in human PC3 cells at 16 ug/ml", "format": "functional", "design": "scale not given: the % may be the effect or the level left", "method_in_brief": "as §1"}, "[26]": {"assay": "Decrease in IL8 secretion in human prostatic myofibroblast cells at 4 ug/ml", "format": "functional", "design": "scale not given: the % may be the effect or the level left"}}, "note": "Activity calls are given as the source filed them. The calls are words filed in the database; no cut-off is given here.", "data": [{"molecule": "COc1c(N2CCNC(C)C2)c(F)cc2c(=O)c(C(=O)O)cn(C3CC3)c12", "note": "(stereo unspecified) [GATIFLOXACIN]", "values": [{"measurement": "Activity", "setting": "[1]", "result": "Dose-dependent effect"}, {"measurement": "Activity", "setting": "[2]", "result": "Active"}, {"measurement": "Activity", "setting": "[3]", "result": "Active"}, {"measurement": "Activity", "setting": "[4]", "result": 22, "unit": "%"}, {"measurement": "Activity", "setting": "[5]", "result": "inactive"}, {"measurement": "Activity", "setting": "[6]", "result": "inactive"}, {"measurement": "Activity", "setting": "[7]", "result": 37, "unit": "%"}, {"measurement": "Activity", "setting": "[8]", "result": 19, "unit": "%"}, {"measurement": "Activity", "setting": "[9]", "result": "Active"}, {"measurement": "Activity", "setting": "[10]", "result": "Active"}, {"measurement": "Activity", "setting": "[11]", "result": 97.6, "unit": "%"}, {"measurement": "Activity", "setting": "[12]", "result": 96.6, "unit": "%"}, {"measurement": "Activity", "setting": "[13]", "result": "Active"}, {"measurement": "Activity", "setting": "[14]", "result": "inactive"}, {"measurement": "Activity", "setting": "[15]", "result": "inactive"}, {"measurement": "inhibition at 16 µg/mL", "setting": "[16]", "result": 25, "unit": "%"}, {"measurement": "Activity", "setting": "[17]", "result": "Active"}, {"measurement": "Activity", "setting": "[18]", "result": 16, "unit": "%"}, {"measurement": "Activity", "setting": "[19]", "result": "Active"}, {"measurement": "Activity", "setting": "[20]", "result": 34, "unit": "%"}, {"measurement": "Activity", "setting": "[21]", "result": 100, "unit": "%"}, {"measurement": "Activity", "setting": "[22]", "result": 42, "unit": "%"}, {"measurement": "Activity", "setting": "[23]", "result": 50, "unit": "%"}, {"measurement": "Activity", "setting": "[24]", "result": 52, "unit": "%"}, {"measurement": "Activity", "setting": "[25]", "result": 38, "unit": "%"}, {"measurement": "Activity", "setting": "[26]", "result": 19, "unit": "%"}]}]}
